ChEMBL document CHEMBL1129934, “Synthesis, antimalarial activity, and molecular modeling of tebuquine analogues” (J Med Chem, 1997)

Columns and labels:
[1] = Cellular accumulation ratio (CAR) for chloroquine sensitive HB3 strain of Plasmodium falciparum; type: functional
Procedure, shortened: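 IC50 for HB3 measured at a range of inoculum sizes in the [3H]-hypoxanthine 48 h assay. It is extrapolated to zero inoculum to give the absolute IC50. CAR is calculated as (measured IC50 − absolute IC50)/(absolute IC50 × fractional volume of parasitized RBC).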

[2] = tested on: Plasmodium falciparum; assay: In vitro inhibition of chloroquine-sensitive Plasmodium falciparum HB3; type: functional, organism-based
Procedure, shortened: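 HB3 parasites kept in human erythrocytes (2–5%) in RPMI 1640 with 25 mM HEPES, 32 mM NaHCO3, 10% human serum, gassed 3% O2/4% CO2/93% N2. 48 h assay: initial parasitemia 1%, 5% hematocrit, ethanol-dissolved drug (final <1% ethanol); [3H]-hypoxanthine (0.5 μCi) added at 24 h, counted after further 24 h. Triplicate; IC50 by probit interpolation of log dose–response.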

[3] = tested on: Plasmodium falciparum; assay: In vitro inhibition of chloroquine-resistant Plasmodium falciparum K1; type: functional, organism-based
Procedure, shortened: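 P. falciparum K1 (uncloned, Thailand) kept in human erythrocytes in RPMI 1640 with 25 mM HEPES, 32 mM NaHCO3, 10% human serum, under 3% O2/4% CO2/93% N2. Stocks in ethanol, final <1% ethanol. 48 h test at 1% initial parasitemia, 5% hematocrit, 37 °C; [3H]-hypoxanthine added at 24 h, incorporation counted at 48 h. IC50 by probit interpolation of log dose–response; triplicate.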

IC50 [2] [nM]	Structure (SMILES)	CAR [1]	IC50 ([3]; Plasmodium falciparum) [nM]	IC50 [3] [nM]
	CCN(CC)CCCC(C)Nc1ccnc2cc(Cl)ccc12 (configuration not stated)	1860		
55.2	CCN(CC)Cc1cc(Nc2ccnc3cc(Cl)ccc23)cc(F)c1O	1510		
4.5	CCNCc1cc(Nc2ccnc3cc(Cl)ccc23)ccc1O [DESETHYL AMODIAQUINE]	6410		
17	CCNCCCC(C)Nc1ccnc2cc(Cl)ccc12 (configuration not stated) [DESETHYLCHLOROQUINE]	682		
	CC(C)(C)NCc1cc(Nc2ccnc3cc(Cl)ccc23)cc(-c2ccc(Cl)cc2)c1O [TEBUQUINE]	70200		42.1
31.9	CCN(CC)Cc1cc(Nc2ccnc3cc(Cl)ccc23)ccc1F	1710		
47.3	CCN(CC)Cc1c(O)cc(F)c(Nc2ccnc3cc(Cl)ccc23)c1F	922		
16.2	CCN(CC)Cc1cccc(Nc2ccnc3cc(Cl)ccc23)c1	3090		
3.7	CC(C)(C)NCc1cc(Nc2ccnc3cc(Cl)ccc23)ccc1O [N-TERT-BUTYL-AMODIAQUINE]	21100		

Structure (SMILES)	IC50 [2] [nM]	CAR [1]	IC50 ([3]; Plasmodium falciparum) [nM]	IC50 [3] [nM]
CC(C)(C)NCc1cc(Nc2ccnc3cc(Cl)ccc23)cc(-c2ccc(Cl)cc2)c1	56.6	1200	74.2	
CC(C)(C)NCc1cc(Nc2ccnc3cc(Cl)ccc23)cc(-c2ccc(Cl)cc2)c1F [FLOUROTEBUQUINE]	61.6	1080		
CCN(CC)Cc1cc(Nc2ccnc3cc(Cl)ccc23)ccc1O	3.7	12600	27.2	
CCN(CC)Cc1cc(Nc2ccnc3cc(Cl)ccc23)cc(-c2ccc(Cl)cc2)c1F	104		101	
